Results from ChEMBL document CHEMBL3739331, “Synthesis and Bioactivities of Kanamycin B-Derived Cationic Amphiphiles” (J Med Chem, 2015).
Converted amounts (≈) assume the structure as drawn. The source made the active and inactive calls. No cut-off for these calls is given here.

What was measured:
[1] = Activity of AAC(6')-1e/APH(2'')-1a (unknown origin) assessed as compound acetylation activity by Ellman's method
Acinetobacter baumannii = test: Antibacterial activity against Acinetobacter baumannii ATCC 19606 by microdilution method; format: functional
Method in brief: (§1)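 Broth microdilution MIC against the named bacterial strain, reported in μg/mL; each determination run at least in duplicate.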

Candida albicans [2] = test: Antifungal activity against azole-susceptible Candida albicans ATCC MYA-2876 after 48 hrs by microbroth dilution method; format: functional; details: ATCC MYA-2876, 48 h
Method in brief: (§2)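 Yeast MIC by broth microdilution, run in duplicate. The aminoglycoside compounds are read as MIC-0 (complete inhibition). Azoles are read as MIC-2 (50% inhibition).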

Candida albicans [3] = test: Antifungal activity against azole-susceptible Candida albicans ATCC MYA-2876 after 48 hrs in presence of posaconazole by checkerboard microdilution assay; format: functional; details: ATCC MYA-2876, 48 h
Method in brief: (§3)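 Checkerboard combinations of the aminoglycoside amphiphile with posaconazole against yeast strains, run in duplicate. Each agent's MIC is taken alone and in combination. The fractional inhibitory concentration index (FICI) is calculated to classify the interaction.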

Aspergillus nidulans = test: Antifungal activity against Aspergillus nidulans ATCC 38163 after 48 hrs by microbroth dilution method; format: functional; details: ATCC 38163, 48 h
Method in brief: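 Filamentous fungus MIC by broth microdilution, run in duplicate. All compounds are read as MIC-0 (complete inhibition).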

Candida albicans [4] = test: Antifungal activity against azole-resistant Candida albicans ATCC 64124 after 48 hrs in presence of posaconazole by checkerboard microdilution assay; format: functional; details: ATCC 64124, 48 h; method in brief: as §3
Staphylococcus aureus [5] = test: Antibacterial activity against Staphylococcus aureus NRS22 (USA 600) by microdilution method; format: functional; method in brief: as §1
Enterobacter cloacae = test: Antibacterial activity against Enterobacter cloacae ATCC 13047 by microdilution method; format: functional; method in brief: as §1
Candida albicans [6] = test: Antifungal activity against azole-resistant Candida albicans ATCC 64124 after 48 hrs by microbroth dilution method; format: functional; details: ATCC 64124, 48 h; method in brief: as §2
Candida albicans [7] = test: Antifungal activity against azole-resistant Candida albicans ATCC 64124 assessed as cell membrane permeabilization at twice the MIC after 1 hr by propidium iodide-staining based fluorescence microscopic analysis (reference value: <2%); format: functional
Bacillus subtilis = test: Antibacterial activity against Bacillus subtilis 168 by microdilution method; format: functional; details: subsp. subtilis str. 168; method in brief: as §1
[8] = test system: Bacillus subtilis subsp. subtilis str. 168; test: Activity of Bacillus subtilis 168 APH(2'')-1a assessed as compound phosphorylation activity by Ellman's method
Candida albicans [9] = test: Antifungal activity against azole-resistant Candida albicans ATCC 64124 assessed as cell membrane permeabilization at 1 times MIC after 1 hr by propidium iodide-staining based fluorescence microscopic analysis (reference value: <2%); format: functional
Candida albicans [10] = test: Antifungal activity against azole-resistant Candida albicans ATCC 90819 after 48 hrs by microbroth dilution method; format: functional; details: ATCC 90819, 48 h; method in brief: as §2
Escherichia coli = test: Antibacterial activity against Escherichia coli MC1061 by microdilution method; format: functional
Method in brief: (§4)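 Broth microdilution MIC, in μg/mL, against a panel of Gram-positive and Gram-negative strains. Run at least in duplicate.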

[11] = test system: Mycobacterium tuberculosis; test: Activity of Mycobacterium tuberculosis AAC(2')-1c assessed as compound acetylation activity by Ellman's method
A549 = test: Cytotoxicity against human A549 cells after 24 hrs by resazurin assay; format: cell-based; details: Homo sapiens, A549, 24 h
Candida albicans [12] = test: Antifungal activity against azole-resistant Candida albicans MYA-1003 after 48 hrs by microbroth dilution method; format: functional; details: MYA-1003, 48 h; method in brief: as §2
Candida albicans [13] = test: Antifungal activity against azole-susceptible Candida albicans ATCC MYA-2310 after 48 hrs by microbroth dilution method; format: functional; details: ATCC MYA-2310, 48 h; method in brief: as §2
Serratia marcescens = test: Activity of Serratia marcescens AAC(6')-2d assessed as compound acetylation activity by Ellman's method
Candida albicans [14] = test: Antifungal activity against azole-resistant Candida albicans ATCC 10231 after 48 hrs in presence of posaconazole by checkerboard microdilution assay; format: functional; details: ATCC 10231, 48 h; method in brief: as §3
Candida albicans [15] = test: Antifungal activity against azole-resistant Candida albicans MYA-1237 after 48 hrs in presence of posaconazole by checkerboard microdilution assay; format: functional; details: MYA-1237, 48 h; method in brief: as §3
Salmonella enterica = test: Antibacterial activity against Salmonella enterica ATCC 14028 by microdilution method; format: functional; method in brief: as §1
Enterococcus = test: Antibacterial activity against vancomycin-resistant Enterococcus by microdilution method; format: functional; method in brief: as §4
Candida albicans [16] = test: Antifungal activity against azole-resistant Candida albicans ATCC 64124 at sub-MIC measured over 24 hrs by time-kill assay; format: functional, organism-based
Method in brief: (§5)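 Time-kill assay on C. albicans ATCC 64124 cultures exposed to test compound at 1/2 MIC, MIC and higher concentrations. Amphotericin B at 1 μg/mL and a no-drug culture serve as controls. CFU are counted at intervals over 24 h.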

Candida albicans [17] = test: Antifungal activity against azole-resistant Candida albicans MYA-1237 after 48 hrs by microbroth dilution method; format: functional; details: MYA-1237, 48 h; method in brief: as §2
[18] = Hemolytic activity against mouse RBC at 125 ug/ml after 60 mins; format: ADME, cell-based, Erythrocyte; details: red blood cells, read-out: Activity
Candida albicans [19] = test: Antifungal activity against azole-resistant Candida albicans MYA-1003 after 48 hrs in presence of posaconazole by checkerboard microdilution assay; format: functional; details: MYA-1003, 48 h; method in brief: as §3
Staphylococcus aureus [20] = test: Antibacterial activity against Staphylococcus aureus NRS385 (USA 300) by microdilution method; format: functional; method in brief: as §4
Candida albicans [21] = test: Antifungal activity against azole-resistant Candida albicans ATCC 10231 after 48 hrs by microbroth dilution method; format: functional; details: ATCC 10231, 48 h; method in brief: as §2
[22] = test system: Staphylococcus epidermidis; test: Antibacterial activity against Staphylococcus epidermidis ATCC 12228 by microdilution method; format: functional; method in brief: as §1
Staphylococcus aureus [23] = test: Antibacterial activity against methicillin-resistant Staphylococcus aureus by microdilution method; format: functional; method in brief: as §4
[24] = Cytotoxicity against human BEAS2B cells after 24 hrs by resazurin assay; format: cell-based, BEAS-2B; details: Homo sapiens, BEAS-2B
Candida albicans [25] = test: Antifungal activity against azole-resistant Candida albicans ATCC 90819 after 48 hrs in presence of posaconazole by checkerboard microdilution assay; format: functional; details: ATCC 90819, 48 h; method in brief: as §3
Candida albicans [26] = test: Antifungal activity against azole-susceptible Candida albicans ATCC MYA-2310 after 48 hrs in presence of posaconazole by checkerboard microdilution assay; format: functional; details: ATCC MYA-2310, 48 h; method in brief: as §3
Pseudomonas aeruginosa = test: Antibacterial activity against Pseudomonas aeruginosa ATCC 27853 by microdilution method; format: functional; method in brief: as §1
[27] = test system: Mycobacterium tuberculosis; test: Activity of Mycobacterium tuberculosis Eis assessed as compound acetylation activity by Ellman's method
Klebsiella pneumoniae = test: Antibacterial activity against Klebsiella pneumoniae ATCC 27736 by microdilution method; format: functional; method in brief: as §1
[28] = Activity of AAC(3)-4 (unknown origin) assessed as compound acetylation activity by Ellman's method
Candida albicans [29] = test: Antifungal activity against azole-resistant Candida albicans ATCC 64124 assessed as cell death after 24 hrs by time-kill assay; format: functional, organism-based; method in brief: as §5
Candida albicans [30] = test: Antifungal activity against azole-resistant Candida albicans ATCC 64124 at MIC measured after 6 hrs by time-kill assay; format: functional; method in brief: as §5

**Q.** Which results are given for `CCCCCCCCCCCCSC[C@@H]1O[C@@H](O[C@@H]2[C@@H](O)[C@H](O[C@@H]3O[C@@H](CN)[C@H](O)[C@@H](O)[C@@H]3N)[C@@H](N)C[C@H]2N)[C@@H](O)[C@H](N)[C@H]1O` (stereo in doubt)?
**A.** Activity [1]: inactive; MIC (Acinetobacter baumannii): > 128 µg/mL; MIC (Candida albicans [2]): 31.2 µg/mL (≈ 46.7 µM); MIC (Candida albicans [3]): 2 µg/mL; MIC (Aspergillus nidulans): ≤ 1.95 µg/mL; MIC (Candida albicans [4]): 2 µg/mL; MIC (Staphylococcus aureus [5]): 16 µg/mL (≈ 24 µM); MIC (Enterobacter cloacae): > 128 µg/mL; MIC (Candida albicans [6]): 31.2 µg/mL (≈ 46.7 µM); Activity (Candida albicans [7]): 44%; MIC (Bacillus subtilis): > 128 µg/mL; Activity [8]: inactive; Activity (Candida albicans [9]): 90%; MIC (Candida albicans [10]): 31.2 µg/mL (≈ 46.7 µM); MIC (Escherichia coli): > 128 µg/mL; Activity [11]: inactive; IC50 (A549): > 62.5 µg/mL; MIC (Candida albicans [12]): 31.2 µg/mL (≈ 46.7 µM); MIC (Candida albicans [13]): 7.8 µg/mL (≈ 11.7 µM); Activity (Serratia marcescens): inactive; MIC (Candida albicans [14]): 8 µg/mL; MIC (Candida albicans [15]): 2 µg/mL; MIC (Salmonella enterica): > 128 µg/mL; MIC (Enterococcus): 16 µg/mL (≈ 24 µM); Activity (Candida albicans [16]): Active; MIC (Candida albicans [17]): 31.2 µg/mL (≈ 46.7 µM); hemolysis at 1 h, 125 ug/ml [18]: 40%; MIC (Candida albicans [19]): 2 µg/mL; MIC (Staphylococcus aureus [20]): 16 µg/mL (≈ 24 µM); MIC (Candida albicans [21]): 31.2 µg/mL (≈ 46.7 µM); MIC [22]: > 128 µg/mL; MIC (Staphylococcus aureus [23]): 32 µg/mL (≈ 47.9 µM); IC50 [24]: > 125 µg/mL; MIC (Candida albicans [25]): 4 µg/mL; MIC (Candida albicans [26]): 1 µg/mL; MIC (Pseudomonas aeruginosa): 32 µg/mL (≈ 47.9 µM); Activity [27]: inactive; MIC (Klebsiella pneumoniae): > 128 µg/mL; Activity [28]: inactive; Activity (Candida albicans [29]): Active; LCK (Candida albicans [30]): >=2
